The source made the active and inactive calls.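 How the source made its calls: active means cAMP rise above 50% of the positive control response, mean of two replicates; inactive means cAMP rise at or below 50% of control.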

We go through 16 compounds from PubChem BioAssay AID2645 (Broad Institute, 2010).

This test deals with human washed platelets, cAMP competitive ELISA, 5 min. Briefly: platelet cAMP elevation by compounds, confirmation, counter-screen for platelet activation inhibitor project, cell-based, competitive ELISA, PGE1 reference (AID 2645). The following applies: at 10 µM; active compounds read high. Summed up:
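Assay system: Washed donor platelets | Doses: 10 µM, single dose | Timing: 5 min compound treatment | Measured by: Competitive cAMP ELISA, platelet lysates, 0.5% Triton X-100, 0.1 M HCl | Control set: PGE1 1 µM high, DMSO 0.3% neutral | Replicates: Duplicates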
(In general: The purpose of a counterscreen is to sort out artefacts and off-target activity.)
As for `COc1ccccc1-n1cc(-c2ccc(Cl)cc2)[nH]c1=O`, the cAMP induction, % of PGE1 was 32.2% (inactive).
`CCC(CC)=N/N=C/c1c(O)n(CC)c2cc(C3=NNC(=O)CC3)ccc12`: the cAMP induction, % of PGE1 was 109%.
`COc1cc2c(cc1OC)-c1cc(Nc3ccccc3C)nc(=O)n1CC2`: the cAMP induction, % of PGE1 is 638%.
Turning to `COc1cc2c(cc1OC)/C(=C/C(=O)c1ccc(NC(C)=O)cc1)NCC2`, the cAMP induction, % of PGE1 is 67.8%.
As for `COc1cc2c(cc1OC)-c1cc(N3CCc4ccccc43)nc(=O)n1CC2`, the figure is 74.8%; as for `Cc1ccc(-n2c(N)c(C#N)c(-c3ccccc3)c(C#N)c2=O)cc1`, -16.7% (inactive).
For `CCOc1cc(/C=N/NC(N)=O)cc(Br)c1OCC(=O)Nc1ccccc1C`, the cAMP induction, % of PGE1 was 155%.
Take `COc1cc2c(cc1OC)-c1cc(N3CCCCCC3)nc(=O)n1CC2`: the cAMP induction, % of PGE1 was 83.7%.
On to `O=c1[nH]c2c(s1)C=Nc1ccccc1N2`, for which the cAMP induction, % of PGE1 is 163%.
Next, `COc1cc2c(cc1OC)-c1cc(Nc3ccc(F)cc3)nc(=O)n1CC2`: 210%; `O=C(Nc1cccc(NC(=O)c2ccccc2Cl)c1)c1ccco1`: -18.7% (inactive).
On to `COc1ccc(/C=N/N(C)c2cc(=O)n(C)c(=O)[nH]2)cc1OC`, for which the cAMP induction, % of PGE1 was 136%.
Turning to `Cc1[nH]c(=O)c(C#N)c(C)c1CSc1ncccn1`, the cAMP induction, % of PGE1 is 55.4%.
Consider `COc1ccccc1C(=O)Nc1c[nH]c(=O)[nH]c1=O`, for which the cAMP induction, % of PGE1 was 97.7%.
`C/C(=N/NC(=O)C1CCCC1)c1ccc(NC(=O)C(F)(F)F)cc1`: the cAMP induction, % of PGE1 is -25% (inactive).
As for `COC(=O)CS(=O)(=O)c1ccc2c(c1)CC(=O)N2`, the figure is 57.2%.
